From PubChem BioAssay
UPR XBP1 act: adaptive UPR (XBP1) activation; AID 463104; activation, % at 20 µM; actives 0.33% (n = 330,000); CHO-XBP1 luciferase reporter, IRE1-XBP1 UPR activation, luminescence; percent of tunicamycin response, DMSO as zero;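 active means versus positive control, 20 µM dose yields 30% or more activation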;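 further: 100% = tunicamycin at 10 µg/mL and 0% = DMSO only wells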
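Signal: luciferase luminescence; Assay system: CHO-XBP1 luciferase reporter cells; Amount: one thousand reporter cells per well; Dosing: 20 µM single concentration, DMSO 1%; Benchmarks: high control tunicamycin 10 µg/mL final, low control DMSO vehicle only; Schedule: 6 h compound exposure at 37 °C, 5% CO2; Evaluation: percent activation relative to tunicamycin reference.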
aDG glyco act: increases alpha dystroglycan glycosylation; actives 0.22% (n = 360,000); AID 624168; activation, % at 10 µM; Pro5-aDG cells, alpha-DG glycosylation AlphaScreen (IIH6); 0% Pro5, 100% B10-LARGE cell signal;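 active means activation of at least 8% versus controls, or a plate z-score of at least 8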;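 further: Pro5 are CHO cells carrying HIG-tagged alpha-DG that lacks glycosylation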
MPTP inh: blocks calcium-induced mitochondrial swelling; isolated mouse mitochondria, Ca2+ swelling absorbance, 30 min; inhibition, % at 10 µM; actives 1.4% (n = 360,000); AID 602449;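 active means inhibition of 50% or more, scaled per plate between neutral and stimulator controls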;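 further: 0% = DMSO wells given calcium and 100% = 1 mM EGTA wells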
CHOP inh: CHOP inhibition in unfolded protein response. actives 3.8% (n = 220,000). CHO-K1 CHOP-promoter luciferase, tunicamycin-induced, 15-18 h. inhibition, % at 10 µM;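 active means compounds that reduced the stress-induced luciferase reporter signal by more than about 70% of percent inhibition, limit read from the data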;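 further: 0% = tunicamycin plus vehicle and 100% = wells without tunicamycin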
GRIN3A LBD mod: NR3A (human) ligand-binding domain modulation; actives 2.5% (n = 340,000); Tm shift relative to glycine control, % at 25 µM; NR3A LBD differential scanning fluorimetry, Tm shift; 0% = protein alone, 100% = glycine-bound protein;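 active means melting temperature shift of at least 10% of the positive control shift, at one fixed dose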
CHOP UPR activ: activators of apoptotic arm of unfolded protein response (CHOP). AID 449763. actives 0.34% (n = 330,000). activation, % at 10 µM. CHO-CHOP luciferase reporter, UPR activation, luminescence; percent of tunicamycin response over DMSO baseline;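 active means at 10 µM dose, activation of 40% or more, normalized to positive control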;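 further: 100% = tunicamycin at 10 µg/mL and 0% = DMSO alone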
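measured by = luciferase luminescence | assay system = CHO-CHOP cells, stable luciferase reporter of PERK-eIF2a-CHOP signalling | amount = 500 reporter cells seeded per well | timing = 6 h compound exposure at 37 °C after overnight seeding | controls = positive tunicamycin 10 µg/mL, negative DMSO alone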
Rh123 counter: Rhodamine 123 counter-screen of mitochondrial pore hits; shares compounds with MPTP inh; isolated mitochondria, membrane potential, Rhodamine 123 fluorescence; inhibition, % at 10 µM; actives 78% (n = 5,000); AID 624504; in the data active means inhibition above about 22%;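 further: 0% = DMSO vehicle and 100% = positive control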
MPTP swell DR: MPTP inhibition, dose response swelling confirmation; actives 58% (n = 780); IC50, µM; isolated mitochondria swelling, absorbance; shares compounds with MPTP inh; in the data active means IC50 below about 20 µM
MPTP counter DR: MPTP inhibitor counter-screen activity, dose response; shares compounds with MPTP inh; isolated mitochondria counterscreen, fluorescence read-out; IC50, µM; actives 49% (n = 780); in the data active means IC50 below about 80 µM
aDG conf: confirmation of alpha dystroglycan glycosylation activators; activation, % at 10 µM (by protocol); Pro5-aDG cells, alpha-DG glycosylation, IIH6 AlphaLISA; scaled to LARGE-overexpressing B10 cells as 100%; actives 17% (n = 600); AID 651671; shares compounds with aDG glyco act;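 active means activation of at least 7% in one or more replicates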;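 further: cells exposed to compound for two days before detection; 0% = DMSO-treated Pro5 cells and 100% = DMSO-treated B10-LARGE cells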
* = called active by the depositor; x = no result shown. Sampled rows, rich in hits. Any-hit rate of the full collection: about 5.6%.

SMILES	UPR XBP1 act	aDG glyco act	MPTP inh	CHOP inh	GRIN3A LBD mod	CHOP UPR activ	Rh123 counter	others
O=C(Cc1ccc(Cl)c(Cl)c1)N1CCCCC1CN1CCCC1 (stereo not drawn)	x	x	x	5	x	x	x
COC(=O)C1=C(c2ccc(C(C)=O)cc2)C[C@@H]2CC[C@H]1N2C(=O)NC1CCCCC1	-3	7.3*	2	x	0	0	x	aDG conf=-1
CC(C)(C)c1ccc(CSc2cnn(C(C)(C)C)c(=O)c2Cl)cc1	-2	1	92*	x	-2	10	85*
CCC1(c2ccc(N)cc2)CCC(=O)NC1=O (stereo not drawn)	-1	12*	2	0	0	0	x	aDG conf=-1
CN[C@@H](C)[C@H](O)c1ccccc1	x	x	x	13	x	x	x
CN1CCN(c2ccc3ccccc3n2)CC1	x	x	x	6	x	x	x
CCCNC(=O)Cn1cnc2sc(C(=O)N3CCC4(CC3)OCCO4)c(C)c2c1=O	-4	14*	0	x	-1	1	x	aDG conf=0
C/C=C(/C)C(=O)O[C@H]1C(C)=C2[C@H]([C@@H]1OC(=O)CCCCCCC)[C@@](C)(OC(C)=O)C[C@H](OC(=O)CCC)[C@@]1(O)[C@H]2OC(=O)[C@@]1(C)O	x	x	x	32	x	x	x
NC(CP(=O)(O)O)C(=O)O (stereo not drawn)	x	x	x	-25	x	x	x
Cc1ccc(Cl)cc1N1CCN(CCN)CC1	-4	0	78*	66	-3	0	-8	MPTP swell DR=12*;MPTP counter DR=>80
CSc1ccc(C(=O)C2CCCN(Cc3cc4ccccc4[nH]3)C2)cc1 (stereo not drawn)	-4	0	58*	70*	-7	0	-8	MPTP swell DR=5.9*;MPTP counter DR=25*
CCCCCCCC(=O)NC(Oc1ccccc1[N+](=O)[O-])C(Cl)(Cl)Cl (stereo not drawn)	1	0	70*	64	-8	-1	59*
CN(C)c1ccc(/C=C/C=C2/C(=O)NC(=O)N(c3ccccc3)C2=O)cc1	x	0	51*	84*	2	x	-28
C[C@]12C=CC(=O)C=C1CC[C@@H]1[C@@H]2CC[C@]2(C)C(=O)CC[C@@H]12	x	1	-1	x	-2	x	x
NNc1n[nH]c(=S)n1N	1	0	2	-10	-1	1	x
C=C(C)[C@H]1Cc2c(ccc3c2O[C@@H]2COc4cc(OC)c(OC)cc4[C@@H]2C3=O)O1	x	x	x	27	x	x	x
O=C(Nc1ccc(OC(=O)N2CCCCC2)cc1)N1CCOCC1	-6	0	0	47	-1	-4	x
O=[N+]([O-])c1ccc(N(CCO)CCO)c2c1no[n+]2[O-]	x	0	21	x	x	x	x
COc1ccc(-c2ccc3c(c2)CN(C(=O)C(C)(C)C)Cc2cnnn2-3)cc1	x	0	-1	x	x	x	x
CC1CCC2[C@@H](C)C(=O)OC3O[C@]4(C)CCC1C32OO4 (stereo partly drawn)	-1	2.6*	-1	x	-1	3	x	aDG conf=0
CCOC(=O)C1(c2ccccc2)CCN(CCC(=O)Nc2cccc(Br)c2)CC1	0	4	77*	x	-5	0	11
O=[N+]([O-])c1cc(O)c(O)c([N+](=O)[O-])c1	-5	0	1	-3	-12	0	x
CC(N)Cc1c[nH]c2ccc(OCc3cccs3)cc12 (stereo not drawn)	-10	0	82*	-9	-1	0	-11	MPTP swell DR=9.8*;MPTP counter DR=>80
